TNF necrop inh – blocks TNF-alpha induced death of Jurkat FADD-/- cells | activation (protection from cell death), % at 10 µM | actives 0.068% (n = 220,000) | Jurkat FADD-/- TNF necroptosis rescue, ATP luminescence, 24 h; 0 = TNF only, 100 = no-TNF cells;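 active means activation, meaning protection from cell death, of at least 50% relative to plate controls; inactive means activation below 50%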;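 further: necroptosis triggered by 40 ng/mL TNF-alpha added together with compound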
Dynein transport – dynein cargo transport inhibition; 3617.4 mouse cells, GR-EGFP nuclear translocation imaging; test concentration mostly 20 µM; stimulated with dexamethasone, 1 µM; hits give low values; z-score, hits read low; actives 0.47% (n = 220,000); AID 1381;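 active means plate z-score of nuclear minus cytoplasmic receptor signal below a set negative limit, without overly bright fluorescence or cell loss, cut at about -3.5 in these data, passing the limit was not always enough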;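 further: z-score of nuclear minus cytoplasmic ring GR-EGFP intensity difference per well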
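medium = tetracycline-free induction medium containing charcoal-stripped FBS | also added = 1.0 µM final dexamethasone stimulus | schedule = 48 h induction, 1 h compound, 30 min dex at 37 °C | technique = fixed, Hoechst-stained cells imaged at 10x for EGFP | measure = GR-EGFP nuclear translocation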
zVAD death inh – blocks zVAD induced death of L929 cells; L929 zVAD necroptosis rescue, ATP luminescence, 24 h; with zVAD 60 µM; actives 0.38% (n = 220,000); viability rescue, % at 10 µM;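 active means activation, scaled between plate controls, above about 75%, limit read from the data; inactive means activation under that limit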
Autophagy mod – autophagy modulation, high-content screen; actives 0.98% (n = 190,000); calls only at 10 µM (by protocol); MEF GFP-LC3 puncta imaging; test concentration mostly 10 µM;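 active means percentage of spot-positive cells more than 3 SD above its plate mean, without a fluorescence outlier flag or 80% toxicity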
Mdm2 ligase inh – blocks human Mdm2 ubiquitin ligase activity | cell-based MDM2 ubiquitination luciferase reporter, 2 h; 0 = plate control, 100 = twice control, blank-subtracted | signal enhancement, % at 5 µM | AID 1230 | Q00987 | actives 0.11% (n = 210,000);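 active means signal enhancement of 30% or more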;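 further: luminescence tracks abundance of the self-degrading MDM2-luciferase fusion protein; higher signal means inhibition of MDM2 E3 ligase activity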
Target sequence (Q00987 whole entry, looked up, the tested form may be a part): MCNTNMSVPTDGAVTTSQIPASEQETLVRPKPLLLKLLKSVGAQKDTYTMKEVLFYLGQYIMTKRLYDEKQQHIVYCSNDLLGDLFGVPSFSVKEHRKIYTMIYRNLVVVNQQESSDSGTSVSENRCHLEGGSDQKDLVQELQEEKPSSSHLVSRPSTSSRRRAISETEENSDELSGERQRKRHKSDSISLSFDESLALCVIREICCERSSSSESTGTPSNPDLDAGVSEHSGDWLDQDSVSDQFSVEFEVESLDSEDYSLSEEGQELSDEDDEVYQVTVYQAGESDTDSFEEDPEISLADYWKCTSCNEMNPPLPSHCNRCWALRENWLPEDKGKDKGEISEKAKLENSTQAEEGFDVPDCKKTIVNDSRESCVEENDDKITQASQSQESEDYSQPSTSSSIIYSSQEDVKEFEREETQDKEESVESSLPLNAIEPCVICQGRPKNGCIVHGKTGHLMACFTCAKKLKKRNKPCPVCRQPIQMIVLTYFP
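System: stable MDM2–luciferase fusion reporter cells / Input: 2000 cells seeded into each well / Schedule: 4 h settle plus 2 h compound, 37 °C / Compound: single-point 5 µM / Buffer or medium: cells held in DMEM / Benchmarks: control and blank well means / Evaluation: percent signal gain over controls, blank-subtracted / Measured by: luciferase luminescence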
zVAD necrop conf – confirmed blocker of zVAD induced death in L929 cells; actives 16% (n = 760); L929 zVAD-induced necroptosis rescue, ATP luminescence, 24 h; activation (protection from necroptosis), % at 10 µM; AID 463117; shares compounds with zVAD death inh;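 active means mean protection from necroptosis of at least 50% over duplicate tests; inactive means mean protection below 50%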
A number is an active result; - = inactive; . = not tested or not shown; + = active, no number. Hits are enriched below; roughly 1.8% of the tested compounds scored in any of these assays.

SMILES	TNF necrop inh	Dynein transport	zVAD death inh	Autophagy mod	Mdm2 ligase inh	zVAD necrop conf
CCN1CCN(Cc2ccc(NC(=O)c3cc(NC(=O)N4CCNC4=O)cc(OC)c3)cc2C(F)(F)F)CC1	-	-	78	.	-	64
c1ccc(Nc2nc3ccccc3[nH]2)nc1	-	-	75.0	-	-	-
Fc1cccc(/C=N/Nc2ccccn2)c1	-	-	76.1	-	-	-
COc1ccc(/C=N/Nc2ccccn2)c(OC)c1OC	-	-	82.7	-	-	-
O=C1/C(=C/c2cccnc2)CC/C1=C\c1cccnc1	-	-	-	-	-	.
C(=N\Nc1ccccn1)/c1ccc2c(c1)OCCO2	-	-	82.6	-	-	-
N/C(=N\c1nc(C(F)(F)F)cc(=O)[nH]1)Nc1ccc(Cl)cc1	-	-	-	-	-	.
O=C(N/N=C/C=C/c1ccc2c(c1)OCO2)c1ccc([N+](=O)[O-])cc1	-	-	-	-	-	.
O=C(OCC(=O)N1CCN(C(=O)c2ccco2)CC1)c1cc(-c2ccccc2)nc2ccccc12	-	-	-	-	-	.
CC(=O)Nc1ccc2c(c1)n(C)c(=O)n2C	-	-	-	-	-	.
CSc1nc(C)cc(SCC(=O)N/N=C/c2ccccc2)n1	-	-	-	-	-	.
CC(C(=O)Nc1ccc2nccnc2c1)N1C(=O)C2C3C=CC(C3)C2C1=O (stereo unspecified)	-	-	-	.	-	.
CCN1CCN(Cc2ccc(NC(=O)c3ccc(C)c(NC(=O)c4csc(-c5ccncc5)n4)c3)cc2C(F)(F)F)CC1	-	-	84	.	-	81
CCOc1ccc(/C=N/Nc2ccccn2)cc1OC	-	-	79.9	-	-	-
Cc1[nH][nH]c(=O)c1C(c1c(C)[nH][nH]c1=O)c1cn(C)c2ccccc12	-	-	80	-	-	-
S=C(NCCCN1CCOCC1)NC1CC1	-	-	-	-	.	.
O=c1c2nncn2c2cc(C(F)(F)F)ccc2n1CCNc1ncc(C(F)(F)F)cc1Cl	-	-	-	.	.	.
COc1ccc(C(=O)/C=C/c2cn(CC(O)CN3CCOCC3)c3ccccc23)cc1 (stereo unspecified)	-	-	82	-	-	-
CC(=O)Nc1ccc(NC(=O)Nc2ccc(C)c(C)c2)cc1	-	-	79.5	-	-	-
O=C(Nc1ccccc1)n1ccc(-c2ccc(-n3ccnc3)cc2)n1	-	-	76	-	-	-
Fc1cccc(/C=N/Nc2nc3ccccc3[nH]2)c1	-	-	-	-	-	.
CCn1nc(C(=O)OCC(=O)NCC(C)C)c2ccccc2c1=O	-	-	-	+	-	.
Cc1cccc(N2C(=O)CC(Sc3ncn[nH]3)C2=O)c1 (stereo unspecified)	-	-	-	-	-	.
O=C(Nc1nccs1)c1ccc(-c2ccc(Cl)cc2)o1	-	-	-	-	-	.
CN=C1S/C(=C\c2cn(CC(=O)OC)c3ccccc23)C(=O)N1C	-	-	75	-	-	-
SMILES	TNF necrop inh	Dynein transport	zVAD death inh	Autophagy mod	Mdm2 ligase inh	zVAD necrop conf
O=C(Nc1ccc(OCc2ccccc2)cc1)c1ccccc1	-	-	-	-	-	.
CCN(CC)CCNC(=O)c1ccc2c(c1)ncn2C1CCCCC1	-	-	93	-	-	.
Clc1ccc2[nH]c3c(c2c1)CCc1cn[nH]c1-3	90.4	-	100.8	-	-	83.3
O=C(Oc1ccc(-c2cnc3ccccc3n2)cc1)c1cccc([N+](=O)[O-])c1	-	-	94.2	-	-	-
CNc1ccc(C(O)(C(F)(F)F)C(F)(F)F)cc1C(O)(C(F)(F)F)C(F)(F)F	-	-	-	-	-	.
CCN1CCN(Cc2ccc(NC(=O)c3cc(NC(=O)c4ccc5n[nH]nc5c4)cc(OC)c3)cc2C(F)(F)F)CC1	-	-	-	.	-	.
O=C(Cn1nnc(-c2ccc(Cl)cc2)n1)NC1CC2CCC1C2 (stereo unspecified)	-	-	83	-	-	-
CC(=O)N(C)c1ccc(NC(=O)Nc2ccc(C)cc2)cc1	-	-	76.7	-	-	-
CC1CC(CCC(=O)NC(=S)Nc2ccc(Cl)cn2)C(=O)O1 (stereo unspecified)	-	-	-	-	-	.

Screening data from PubChem.
